# T cell HTS = T cell immune modulators affecting CD8 T cell-vesicle binding. 2C CD8+ T cell-vesicle binding, flow cytometry; stronger effect = lower value. response (vesicle binding), % at 7 µM. 0.068% of 330,000 active;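 active means response, share of CD8 T cells binding vesicles, and their 90th percentile fluorescence all below set limits, cut at about 80% in these data, passing the limit was not always enough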;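 further: values below 100% mean blocked vesicle binding to the CD8+ T cells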
#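 Test system: purified 2C TCR transgenic mouse naive CD8+ T cells. Probe or stimulus: QL9-peptide-loaded Drosophila micro-vesicles bearing Ld, ICAM-1 and B7-1. Incubation: binding step 1.5 h, 37 °C, antibody labelling 20 min, ice. Measured by: flow cytometry of vesicle-bound cells.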
# GRIN3A LBD mod = NR3A (human) ligand-binding domain modulation; NR3A LBD differential scanning fluorimetry, Tm shift; 0% = protein alone, 100% = glycine-bound protein; Tm shift relative to glycine control, % at 25 µM; 2.5% of 340,000 active; AID 1259313;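 active means melting temperature shift of at least 10% of the positive control shift, at one fixed dose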
# GASC-1 inh = human JMJD2C demethylase inhibition; Q9H3R0; GST-JMJD2C(1-420) H3K9me3 demethylation, DELFIA europium; inhibition, % at 2.35 µM; 0.069% of 330,000 active; AID 2099;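 active means more than half of a compound's replicate wells show inhibition beyond 50%, single wells judged on their own value; inconclusive means some, but no more than half, of replicates pass 50% inhibition; inactive means no replicate passes 50% inhibition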;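 further: signal counts dimethyl H3K9 product captured on neutravidin plate; 0% = median of DMSO wells and 100% = 0.3 times that DMSO median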
# Target sequence (Q9H3R0 1-420 limits assumed): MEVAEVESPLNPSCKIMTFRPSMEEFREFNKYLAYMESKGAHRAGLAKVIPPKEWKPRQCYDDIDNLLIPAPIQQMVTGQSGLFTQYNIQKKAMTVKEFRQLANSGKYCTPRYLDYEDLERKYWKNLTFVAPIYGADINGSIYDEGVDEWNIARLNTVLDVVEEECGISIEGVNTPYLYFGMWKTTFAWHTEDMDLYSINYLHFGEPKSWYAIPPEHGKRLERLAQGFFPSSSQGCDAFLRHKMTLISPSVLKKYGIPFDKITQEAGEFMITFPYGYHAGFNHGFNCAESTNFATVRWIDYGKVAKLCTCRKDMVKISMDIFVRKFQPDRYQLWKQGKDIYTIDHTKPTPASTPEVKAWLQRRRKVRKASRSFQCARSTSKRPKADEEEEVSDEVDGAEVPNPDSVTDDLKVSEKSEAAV
# Rtt109 HAT inh = C. albicans Rtt109 histone acetyltransferase inhibition. Q5AAJ8. purified Rtt109/Vps75, ThioGlo CoA-SH fluorescence, 4 h. inhibition, % at 34.9 µM. 0.16% of 330,000 active;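 active means inhibition of at least 50% in every replicate; inconclusive means best replicate reaches 50% inhibition but some replicates fall short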
# Numbers without * were called inactive; i = inactive; u = inconclusive; x = no result shown. Sampled rows, rich in hits. Any-hit rate of the full collection: about 2.8%.
SMILES,T cell HTS,GRIN3A LBD mod,GASC-1 inh,Rtt109 HAT inh
CC(OC(=O)c1ccc(NC(=O)CC#N)cc1)C(=O)Nc1ccc(Oc2ccccc2)cc1 (stereo not given),262,x,1,-9
CCOC(=O)c1c(C)oc2ccc(NS(=O)(=O)c3cccs3)cc12,490,-23,5,-6
CCCCN(CCCC)S(=O)(=O)c1ccc(NC(=O)c2ccc([N+](=O)[O-])cc2Cl)cc1,334,4,14,-14
COCCN(C(=O)COC(=O)c1cccnc1SC)c1c(N)n(Cc2ccccc2)c(=O)[nH]c1=O,160,-3,0,0
COc1ccc2oc(C(=O)Nc3nc4ccc(S(C)(=O)=O)cc4s3)c(C)c2c1,487,19*,1,9
O=C(Nc1ccccc1Cl)c1ccccc1Oc1ccc(C(F)(F)F)cc1[N+](=O)[O-],258,12*,2,-13
O=C(NCCCN1CCOCC1)c1ccc(Sc2cccc(Cl)c2)c([N+](=O)[O-])c1,106,19*,-3,2
CN(C(=O)c1cccc(NC(=O)Cc2ccc(NC(=O)C3CCN(C(=O)c4ccccc4)CC3)cc2)c1)C1CCC1,x,1,x,1
CC1=N/C(=C\c2ccccc2Cl)C(=O)O1,i,-5,-10,5
CCOC(=O)c1c[nH]c(=S)n(-c2ccccc2)c1=O,264,13*,-1,3
O=C(NCc1cccs1)C1CCCN1C(=O)Nc1ccccc1Cl (stereo not given),490,-1,-8,10
COc1ccc(CN(CC(O)COCc2ccccc2)S(=O)(=O)c2ccccc2Br)cc1 (stereo not given),x,-8,x,1
CC(=O)Nc1ccc(S(=O)(=O)N2CCCN(S(=O)(=O)c3ccc(NC(C)=O)cc3)CC2)cc1,67,11*,16,-2
CCOc1ccc(C(=O)NCc2ccccc2)cc1Br,151,12*,0,2
CCOC(=O)C1CCN(C(=O)c2ccccc2)C(CC)C1=O (stereo not given),x,0,x,-4
COc1ccc(NC(=O)Nc2ccc(F)c(Cl)c2)cc1,308,31*,-1,-7
Cc1noc(C)c1C(=O)OC(C)C(=O)NC(C)c1ccc(Cl)cc1Cl (stereo not given),337,4,6,-1
C[C@H](NC(=O)c1ccco1)C(=O)NNC(=O)c1ccc(F)cc1,266,-1,9,1
C[C@H]1CCC(=O)N([C@H](CSc2ccc(Br)cc2)Cc2ccccc2)CC1,532,0,-3,-10
CCN(CC)S(=O)(=O)c1cccc2cccnc12,368,-1,11,6
Cc1cc(OCCN2CCOCC2)ccc1Cl,143,0,4,0
Cc1ccc(C)c(NC(=O)C(Sc2nc3ccc(C)cc3[nH]2)c2ccccc2)c1 (stereo not given),220,-3,-1,-16
Fc1cc(Br)ccc1NC(=S)Nc1ccccc1,196,-1,6,-7
CCC(C(=O)NCCCN1CC(C)CC(C)C1)n1ncn2c(cc3occc32)c1=O (stereo not given),349,-2,-1,-4
COC(=O)c1cc(NC(=O)COC(=O)CCc2c[nH]c3ccccc23)cc(C(=O)OC)c1,x,11*,x,x
SMILES,T cell HTS,GRIN3A LBD mod,GASC-1 inh,Rtt109 HAT inh
CC(C)=CCC/C(C)=C/Cc1c(O)ccc(C(=O)/C=C/c2ccc(O)cc2)c1O,x,29*,7,9
CNC(=O)c1c[nH]c2ccc(S(=O)(=O)Nc3ccccc3F)cc2c1=O,252,-1,0,-4
CC(C)CCN(C(=O)CCSc1ccc(F)cc1)c1c(N)n(Cc2ccccc2)c(=O)[nH]c1=O,270,-2,0,-30
Cc1noc(C)c1C(=O)Nc1nc(-c2ccccc2Cl)cs1,741,-6,-21,-15
COc1cc(/C=N/NC(=O)c2ccncc2)ccc1OCC(=O)Nc1ccc(C)c(C)c1,201,12*,-14,1
COc1cc(NC(=O)COC(=O)[C@@H]2CCCN2S(=O)(=O)c2ccc(Cl)cc2)cc(OC)c1OC,293,11*,-1,3
Cc1ccc(S(=O)(=O)N2CCN(CN3C(=O)CC4(CCCC4)C3=O)CC2)cc1,x,0,x,-4
C#CCOCCOCCOCCNc1nc(N2CCN(C(=O)CCCCCCCCCCNC(=O)[C@@H](CCC(=O)O)n3cc(CCCCCN)nn3)CC2)nc(N2CCN(C(=O)CCCCCCCCCCNC(=O)[C@H]([C@@H](C)CC)n3cc(CCCCCN)nn3)CC2)n1,519,26*,x,7
Cc1[nH]c2ccccc2c1/C=N/NC(N)=S,201,-1,-13,3
O=C(CO/N=C/c1cccc([N+](=O)[O-])c1)Nc1ccc2ccccc2c1,0,13*,21,-9
CCSc1nsc(NC(=O)Nc2ccccc2Cl)n1,x,5,x,-12
O=C(Nc1ccc(Cl)c([N+](=O)[O-])c1)c1ccco1,153,-3,4,-2
COC(=O)c1ccc(/C=C/C(=O)OCC(=O)Nc2cc(C)on2)cc1,280,1,-2,2
Cc1cccc2cc(CN(Cc3cccs3)C(=S)NCC3CCCO3)c(=O)[nH]c12 (stereo not given),526,0,-4,9
COc1ccc(-c2noc(CNS(=O)(=O)c3ccc(NC(C)=O)cc3)n2)cc1,326,1,-22,17
Cc1cc(Cl)ccc1OCC(=O)NCCC(=O)O,247,2,5,0
CCOC(=O)c1sc(NC(=O)c2sccc2C)cc1C,538,11*,6,-4
O=C(Nc1ccc(-c2nc3ccccc3o2)cc1)c1cccnc1,333,25*,4,-9
Nc1nnc(-c2cn(-c3ccccc3)nc2-c2ccccc2)o1,347,-28,-6,7
CCc1ccc(NC(=O)c2ccc3nc(N)sc3c2)cc1,309,16*,1,1
Cc1ccc(S(=O)(=O)N2c3ccccc3CC2C)cc1 (stereo not given),188,-1,-1,3
COc1ccc(NC(=O)Nc2cccc3c2O[C@H](CN(C)S(=O)(=O)c2cn(C)cn2)[C@@H](C)CN([C@H](C)CO)C3=O)cc1,305,16*,5,-1
CCN(CC)S(=O)(=O)c1ccc(C(=O)Nc2nnc(NC(=S)Nc3ccccc3)s2)cc1,682,28*,-14,12
CC1(C)CC[C@]2(C(=O)O)CC[C@]3(CO)C(=CCC4[C@@]5(C)C[C@H](O)[C@H](O)[C@@](C)(C(=O)O)C5CC[C@]43C)[C@@H]2C1 (stereo not given in full),321,14*,10,-4
O=C(Nc1ccncc1)Nc1cccc(Cl)c1Cl,358,-2,-1,2
SMILES,T cell HTS,GRIN3A LBD mod,GASC-1 inh,Rtt109 HAT inh
N#Cc1ccccc1NC(=O)CN(Cc1ccccc1)Cc1ccccc1,602,16*,7,14
O=C(NNc1nc2c(F)cccc2s1)C1=COCCO1,672,-1,0,0
Oc1nc(Nc2ccc(Cl)cc2Cl)sc1/C=C1\C=Nc2ccccc21,236,23*,-6,-3
COc1ccc(Cl)cc1NC(=O)CSc1nnc(C2CC2)n1C,208,-3,1,6
CCCCCCCCCCCCCCCC[N+](C)(C)CC,220,-9,0,74*
Cc1ccc(-c2cc(C(=O)N/N=C/c3ccccc3O)n[nH]2)o1,336,31*,20,12
